In ChEMBL document CHEMBL5303300, “EUbOPEN Chemogenomics Library - Multiplex” (2023):
Where “and” joins values, the source holds several entries; their conditions need not be identical. Equal values may be shown once.

Experiments:
Fibroblast = test: Multiplex assay against human fibroblast; format: toxicity, cell-based; conditions: number of replicates 2
In short: (§1)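 At seeding, live cells were stained with Hoechst33342, BioTracker Green Microtubule Cytoskeleton Dye, MitoTracker Red and Annexin V Alexa Fluor 680. After compound addition they were imaged on a CQ1 microscope at 37°C and 5% CO2, and CellPathfinder machine-learning gating sorted them into Hoechst high-intensity objects or normal cells, with normal cells further split into healthy, pyknosed or fragmented nuclei and pyknosed cells into mitotic or apoptotic. Tubulin, mitochondrial-mass and membrane-permeability phenotypes are given as per cents of cells with healthy nuclei.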

U2OS = test: Multiplex assay against U2OS; format: toxicity, cell-based; conditions: human, number of replicates 2; in short: as §1
[1] = 24 h, 1 µM, compound concentration 1 uM
[2] = 24 h, 10 µM, compound concentration 10 uM
[3] = 48 h, 1 µM, compound concentration 1 uM
[4] = 48 h, 10 µM, compound concentration 10 uM
[5] = 12 h, 1 µM, compound concentration 1 uM
[6] = 12 h, 10 µM, compound concentration 10 uM

## Cc1cccc(S(=O)(=O)N(C)[C@H](C)CCN2CCC(C)CC2)c1.Cl
Fibroblast; [1]
  Population Fragmented Nuclei (%): 16% and 13%
  Population Healthy Nuclei (%): 61% and 71%
  Population Hoechst High Intensity Objects (%): 1% and 0%
  Population Membrane Permeable-Phenotype (%): 8% and 2%
  Population Mitochondria Different-Phenotype (%): 1% and 0%
  Population Mitotic Cells (%): 50% and 45%
  Population Normal (%): 98% and 100%
  Population Pyknosed Nuclei (%): 22% and 15%
  Population Tubulin-Different-Phenotype (%): 14% and 9%
  Total Cell Count: 144 and 156
Fibroblast; [2]
  Population Apoptotic (%): 50% and 53%
  Population Fragmented Nuclei (%): 13% and 9%
  Population Healthy Nuclei (%): 76% and 81%
  Population Hoechst High Intensity Objects (%): 0%
  Population Membrane Permeable-Phenotype (%): 6% and 1%
  Population Mitochondria Different-Phenotype (%): 2% and 0%
  Population Mitotic Cells (%): 50% and 46%
  Population Normal (%): 100%
  Population Pyknosed Nuclei (%): 10% and 9%
  Total Cell Count: 177 and 144
Fibroblast; [3]
  Population Apoptotic (%): 58% and 73%
  Population Fragmented Nuclei (%): 15%
  Population Healthy Nuclei (%): 63% and 72%
  Population Hoechst High Intensity Objects (%): 0%
  Population Membrane Permeable-Phenotype (%): 4% and 1%
  Population Mitochondria Different-Phenotype (%): 2% and 0%
  Population Mitotic Cells (%): 41% and 26%
  Population Normal (%): 100%
  Population Pyknosed Nuclei (%): 20% and 11%
  Total Cell Count: 139 and 160
Fibroblast; [4]
  Population Apoptotic (%): 54% and 72%
  Population Fragmented Nuclei (%): 20% and 11%
  Population Healthy Nuclei (%): 74% and 81%
  Population Hoechst High Intensity Objects (%): 0%
  Population Membrane Permeable-Phenotype (%): 2%
  Population Mitochondria Different-Phenotype (%): 0%
  Population Mitotic Cells (%): 45% and 27%
  Population Normal (%): 100%
  Population Pyknosed Nuclei (%): 5% and 7%
  Total Cell Count: 185 and 152
U2OS; [5]
  Population Apoptotic (%): 72% and 100%
  Population Fragmented Nuclei (%): 5% and 14%
  Population Healthy Nuclei (%): 84% and 82%
  Population Hoechst High Intensity Objects (%): 0%
  Population Membrane Permeable-Phenotype (%): 0%
  Population Mitochondria Different-Phenotype (%): 0%
  Population Normal (%): 100%
  Population Pyknosed Nuclei (%): 10% and 2%
U2OS; [6]
  Population Apoptotic (%): 50%
  Population Healthy Nuclei (%): 53% and 89%
  Population Hoechst High Intensity Objects (%): 0%
  Population Membrane Permeable-Phenotype (%): 0%
  Population Mitochondria Different-Phenotype (%): 0% and 1%
  Population Mitotic Cells (%): 50%
  Population Normal (%): 100%
  Population Tubulin-Different-Phenotype (%): 42% and 46%
U2OS; [1]
  Population Apoptotic (%): 41% and 14%
  Population Fragmented Nuclei (%): 4% and 10%
  Population Healthy Nuclei (%): 83% and 71%
  Population Hoechst High Intensity Objects (%): 0%
  Population Membrane Permeable-Phenotype (%): 1% and 0%
  Population Mitochondria Different-Phenotype (%): 0%
  Population Mitotic Cells (%): 58% and 85%
  Population Normal (%): 100%
  Population Pyknosed Nuclei (%): 11% and 17%
U2OS; [2]
  Population Apoptotic (%): 80% and 54%
  Population Healthy Nuclei (%): 54% and 91%
  Population Hoechst High Intensity Objects (%): 0%
  Population Membrane Permeable-Phenotype (%): 0% and 2%
  Population Mitochondria Different-Phenotype (%): 0% and 1%
  Population Mitotic Cells (%): 20% and 45%
  Population Normal (%): 100%
  Population Tubulin-Different-Phenotype (%): 58% and 56%
U2OS; [3]
  Population Apoptotic (%): 59% and 46%
  Population Fragmented Nuclei (%): 2% and 12%
  Population Healthy Nuclei (%): 89% and 68%
  Population Hoechst High Intensity Objects (%): 0%
  Population Membrane Permeable-Phenotype (%): 2% and 0%
  Population Mitochondria Different-Phenotype (%): 0%
  Population Mitotic Cells (%): 40% and 53%
  Population Normal (%): 100%
  Population Pyknosed Nuclei (%): 8% and 18%
  Population Tubulin-Different-Phenotype (%): 86% and 42%
U2OS; [4]
  Population Apoptotic (%): 30% and 62%
  Population Healthy Nuclei (%): 92% and 51%
  Population Hoechst High Intensity Objects (%): 0%
  Population Mitochondria Different-Phenotype (%): 0%
  Population Mitotic Cells (%): 69% and 37%
  Population Normal (%): 99% and 100%
  Population Tubulin-Different-Phenotype (%): 62% and 46%
